# Source: ChEMBL document CHEMBL1123920, “Leukotriene D4 antagonists and 5-lipoxygenase inhibitors. Synthesis of benzoheterocyclic [(methoxyphenyl)amino]oxoalkanoic acid esters” (J Med Chem, 1987)
# Assays:
# [1] = molecular target: T1, Polyunsaturated fatty acid 5-lipoxygenase (Rattus norvegicus, UniProt P12527); test: (§1) Ability to inhibit Lipoxygenase in vitro was determined
# T1 sequence (P12527 whole entry): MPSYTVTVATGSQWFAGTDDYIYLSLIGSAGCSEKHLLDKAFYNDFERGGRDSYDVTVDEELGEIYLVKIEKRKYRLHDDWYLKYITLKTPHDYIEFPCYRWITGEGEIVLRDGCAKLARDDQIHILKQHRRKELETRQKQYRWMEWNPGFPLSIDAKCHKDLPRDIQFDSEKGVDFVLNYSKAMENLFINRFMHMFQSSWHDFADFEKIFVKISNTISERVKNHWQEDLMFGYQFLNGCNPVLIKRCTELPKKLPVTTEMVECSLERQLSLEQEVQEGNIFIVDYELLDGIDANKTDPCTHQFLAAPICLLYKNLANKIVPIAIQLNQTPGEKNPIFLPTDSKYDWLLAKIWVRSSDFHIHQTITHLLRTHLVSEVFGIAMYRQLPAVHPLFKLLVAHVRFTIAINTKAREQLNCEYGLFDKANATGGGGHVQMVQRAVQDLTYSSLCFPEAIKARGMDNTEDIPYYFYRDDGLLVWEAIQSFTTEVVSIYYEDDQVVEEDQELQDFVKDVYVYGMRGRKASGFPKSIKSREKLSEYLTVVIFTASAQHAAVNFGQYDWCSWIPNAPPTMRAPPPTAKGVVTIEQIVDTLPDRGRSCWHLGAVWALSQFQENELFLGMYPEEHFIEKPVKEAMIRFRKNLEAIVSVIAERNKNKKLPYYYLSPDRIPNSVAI
# Cavia porcellus = test: Ability to inhibit the Ovalbumin induced bronchospasm in guinea pig was determined in vivo at a dose of 50 mg/kg id; type: functional; details: route intraduodenal
# How it was run: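 Guinea pigs were challenged with LTD4 or ovalbumin to induce bronchospasm, and test agent was given intraduodenally. Read-out is percent inhibition of bronchospasm. Significance uses a two-tailed Student's t test (p < 0.05). N is the number of treated animals.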
# [2] = molecular target: T2, Polyunsaturated fatty acid 5-lipoxygenase (Rattus norvegicus) (UniProt P12527); test: Ability to inhibit Lipoxygenase in vitro was determined; NA is <50% inhibition at 100 uM
# T2 sequence (whole entry): T1 sequence (P12527 whole entry)
# How it was run: (§2)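 Source is rat polymorphonuclear leukocyte (PMN) 5-lipoxygenase. IC50 values come from nonlinear regression analysis, significant at p < 0.05.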
# [3] = molecular target: T1, Polyunsaturated fatty acid 5-lipoxygenase; test: as §1; how it was run: as §2; remark: listed apart in the source
# [4] = molecular target: T1, Polyunsaturated fatty acid 5-lipoxygenase; test: Ability to inhibit the rat Lipoxygenase in vitro was determined; how it was run: as §2
# [5] = system: Cysteinyl leukotriene receptor (Cavia porcellus); test: Inhibition of LTD4 induced bronchospasm in guinea pig was determined in at 50 mg/kg i.d.
# Rattus norvegicus [6] = species: Rattus norvegicus; test: Tested for metabolic activation counted as mean number of revertants in strains TA98, TA100, TA1535, and TA1538, three plates per treatment at 0.5 mg per plate, with activation provided by S-9 rat liver homogenates in Ames test; type: functional, organism-based
# Rattus norvegicus [7] = species: Rattus norvegicus; test: Tested for metabolic activation counted as mean number of revertants in strains TA98, TA100, TA1535, and TA1538, three plates per treatment at 0.15 mg per plate, without activation in the absence of S-9 rat liver homogenates in Ames test; type: functional, organism-based
# Rattus norvegicus [8] = species: Rattus norvegicus; test: Tested for metabolic activation counted as mean number of revertants in strains TA98, TA100, TA1535, and TA1538, three plates per treatment at 0.005 mg per plate, without activation in the absence of S-9 rat liver homogenates in Ames test; type: functional, organism-based
# Rattus norvegicus [9] = species: Rattus norvegicus; test: Tested for metabolic activation counted as mean number of revertants in strains TA98, TA100, TA1535, and TA1538, three plates per treatment at 0.005 mg per plate, with activation provided by S-9 rat liver homogenates in Ames test; type: functional, organism-based
# Rattus norvegicus [10] = species: Rattus norvegicus; test: Tested for metabolic activation counted as mean number of revertants in strains TA98, TA100, TA1535, and TA1538, three plates per treatment at 0.15 mg per plate, with activation provided by S-9 rat liver homogenates in Ames test; type: functional, organism-based
# Rattus norvegicus [11] = species: Rattus norvegicus; test: Tested for metabolic activation counted as mean number of revertants in strains TA98, TA100, TA1535, and TA1538, three plates per treatment at 0.05 mg per plate, without activation in the absence of S-9 rat liver homogenates in Ames test; type: functional, organism-based
# Rattus norvegicus [12] = species: Rattus norvegicus; test: Tested for metabolic activation counted as mean number of revertants in strains TA98, TA100, TA1535, and TA1538, three plates per treatment at 0.015 mg per plate, without activation in the absence of S-9 rat liver homogenates in Ames test; type: functional, organism-based
# Rattus norvegicus [13] = species: Rattus norvegicus; test: Tested for metabolic activation counted as mean number of revertants in strains TA98, TA100, TA1535, and TA1538, three plates per treatment at 0.015 mg per plate, with activation provided by S-9 rat liver homogenates in Ames test; type: functional, organism-based
# Rattus norvegicus [14] = species: Rattus norvegicus; test: Tested for metabolic activation counted as mean number of revertants in strains TA98, TA100, TA1535, and TA1538, three plates per treatment at 0.05 mg per plate, with activation provided by S-9 rat liver homogenates in Ames test; type: functional, organism-based
Structure (SMILES),IC50 [1] [µM],inhibition [2] [%],inhibition in vivo at 50 mg/kg (Cavia porcellus) [%],further results
COC(=O)C1CC(=O)N(c2cccc(OCc3nc4ccccc4s3)c2)C1 (centres undefined),14,,,
COC(=O)C1CC(=O)N(c2cccc(OCc3nc4ccccc4o3)c2)C1 (centres undefined),30,,,
COC(=O)CCC(=O)Nc1cccc(OCc2nc3ccccc3n2C)c1,,,60,IC50 [3]: 7.2 µM
COC(=O)CCC(=O)Nc1cccc(OCc2nc3ccccc3o2)c1,,,-65,IC50 [3]: 69.7 µM
COC(=O)CCC(=O)Nc1cccc(OCc2nc3ccccc3s2)c1,,,63,IC50 [4]: 15.7 µM
COC(=O)CC(=O)Nc1cccc(OCc2nc3ccccc3n2C)c1,,< 50,5,
COC(=O)C1CC(=O)N(c2cccc(OCc3nc4ccccc4n3C)c2)C1 (centres undefined),,< 50,,
COC(=O)CCC(=O)N(O)c1cccc(OCc2nc3ccccc3s2)c1,0.36,,6,inhibition [5]: 79%
O=C1CCC(=O)N1c1cccc(OCc2ccc3ccccc3n2)c1,,< 50,26,Mean no. of revertants (Rattus norvegicus [6]): 45; Mean no. of revertants (Rattus norvegicus [7]): 43; Mean no. of revertants (Rattus norvegicus [8]): 6; Mean no. of revertants (Rattus norvegicus [9]): 5; Mean no. of revertants (Rattus norvegicus [10]): 8; Mean no. of revertants (Rattus norvegicus [11]): 12; Mean no. of revertants (Rattus norvegicus [12]): 9; Mean no. of revertants (Rattus norvegicus [13]): 7; Mean no. of revertants (Rattus norvegicus [14]): 7

# Continued, in another order:
IC50 [1] [µM],inhibition [2] [%],Structure (SMILES),inhibition in vivo at 50 mg/kg (Cavia porcellus) [%],further results
18.9,,CCCc1c(OCCCCc2nnn[nH]2)ccc(C(C)=O)c1O [TOMELUKAST],79.7,
,< 50,Cn1c(COc2cccc(N3C(=O)CCC3=O)c2)nc2ccccc21,,
,< 50,O=C(O)CCC(=O)Nc1cccc(OCc2nc3ccccc3s2)c1,,
